Assay [1] has as its system KB. The assay is described as follows: Cytotoxicity against vincristine-resistant human KB cells assessed as growth inhibition after 72 hrs by MTT assay in presence of vincristine. The format is functional, cell-based.
Assay [2] concerns KB. The assay can be described thus: Cytotoxicity against vincristine-resistant human KB cells assessed as growth inhibition after 72 hrs by MTT assay. The format is functional, cell-based.
Assay [3] concerns KB. The assay is described as follows: Cytotoxicity against vincristine-sensitive human KB cells assessed as growth inhibition after 72 hrs by MTT assay. It counts as functional, cell-based.
In assay [4] the test system is HCT-116. The assay is described as follows: Cell cycle arrest in human HCT116 cells assessed as accumulation at pre-G1 phase at IC50 to 2 times IC50 after 48 hrs relative to control. It counts as functional. In outline:
(§1)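 Cells were exposed for 48 h, then analysed by flow-cytometric cell cycle profiling. Pre-G1 events were scored and compared with untreated control, with significance at p < 0.05.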

In assay [5] the test system is MDA-MB-468. The assay is described as follows: Induction of apoptosis in human MDA-MB-468 cells assessed as viable cells at IC50 after 48 hrs by annexin V-FITC/propidium iodide staining-based flow cytometric analysis (reference value: 92.9%). The format is functional.
Assay [6] has as its system MDA-MB-468. The assay can be described thus: Induction of apoptosis in human MDA-MB-468 cells assessed as late apoptotic cells at IC50 after 48 hrs by annexin V-FITC/propidium iodide staining-based flow cytometric analysis (reference value: 3.65%). It counts as functional.
Assay [7] relates to MDA-MB-468. The assay can be described thus: Induction of apoptosis in human MDA-MB-468 cells assessed as necrotic cells at 2 times IC50 after 48 hrs by annexin V-FITC/propidium iodide staining-based flow cytometric analysis (reference value: 0.25%). It counts as functional.
Assay [8] deals with MDA-MB-468. The assay can be described thus: Induction of apoptosis in human MDA-MB-468 cells assessed as necrotic cells at IC50 after 48 hrs by annexin V-FITC/propidium iodide staining-based flow cytometric analysis (reference value: 0.25%). It counts as functional.
A further assay has as its system HT-29. The assay can be described thus: Cytotoxicity against human HT-29 cells assessed as growth inhibition after 72 hrs by MTT assay. The format is functional, cell-based. Particulars: HT-29, 72 h.
In assay [9] the test system is HCT-116. The assay is described as follows: Induction of apoptosis in human HCT116 cells assessed as viable cells at 2 times IC50 after 48 hrs by annexin V-FITC/propidium iodide staining-based flow cytometric analysis (reference value: 94.4%). It counts as functional.
Assay [10] has as its system MDA-MB-468. The assay is described as follows: Cell cycle arrest in human MDA-MB-468 cells assessed as accumulation at pre-G1 phase at IC50 to 2 times IC50 after 48 hrs relative to control. The format is functional. In a few lines:
as §1

Assay [11] deals with HCT-116. The assay can be described thus: Induction of apoptosis in human HCT116 cells assessed as late apoptotic cells at IC50 after 48 hrs by annexin V-FITC/propidium iodide staining-based flow cytometric analysis (reference value: 2.27%). The format is functional.
For assay [12], the system named is HCT-116. The assay can be described thus: Induction of apoptosis in human HCT116 cells assessed as late apoptotic cells at 2 times IC50 after 48 hrs by annexin V-FITC/propidium iodide staining-based flow cytometric analysis (reference value: 2.27%). The format is functional.
Assay [13] has as its system HCT-116. The assay can be described thus: Induction of apoptosis in human HCT116 cells assessed as necrotic cells at 2 times IC50 after 48 hrs by annexin V-FITC/propidium iodide staining-based flow cytometric analysis (reference value: 1.84%). The format is functional.
Assay [14] deals with MDA-MB-468. The assay can be described thus: Induction of apoptosis in human MDA-MB-468 cells assessed as viable cells at 2 times IC50 after 48 hrs by annexin V-FITC/propidium iodide staining-based flow cytometric analysis (reference value: 92.9%). The format is functional.
Assay [15] has as its system HCT-116. The assay can be described thus: Cytotoxicity against human HCT116 cells assessed as growth inhibition after 72 hrs by MTT assay. Particulars: HCT-116, 72 h. It counts as functional, cell-based.
The test system of assay [16] is MDA-MB-468. The assay can be described thus: Induction of apoptosis in human MDA-MB-468 cells assessed as early apoptotic cells at IC50 after 48 hrs by annexin V-FITC/propidium iodide staining-based flow cytometric analysis (reference value: 3.24%). It counts as functional.
Assay [17] has as its system MDA-MB-468. The assay is described as follows: Induction of apoptosis in human MDA-MB-468 cells assessed as late apoptotic cells at 2 times IC50 after 48 hrs by annexin V-FITC/propidium iodide staining-based flow cytometric analysis (reference value: 3.65%). The format is functional.
The subject of assay [18] is MDA-MB-468. The assay can be described thus: Cytotoxicity against human MDA-MB-468 cells assessed as growth inhibition after 72 hrs by MTT assay. The format is functional, cell-based. Particulars: MDA-MB-468, 72 h.
For assay [19], the system named is MDA-MB-468. The assay is described as follows: Induction of apoptosis in human MDA-MB-468 cells assessed as early apoptotic cells at 2 times IC50 after 48 hrs by annexin V-FITC/propidium iodide staining-based flow cytometric analysis (reference value: 3.24%). The format is functional.
Assay [20] deals with HCT-116. The assay is described as follows: Induction of apoptosis in human HCT116 cells assessed as early apoptotic cells at 2 times IC50 after 48 hrs by annexin V-FITC/propidium iodide staining-based flow cytometric analysis (reference value: 1.45%). It counts as functional.
Another assay has as its system A549. The assay is described as follows: Cytotoxicity against human A549 cells assessed as growth inhibition after 72 hrs by MTT assay. The format is functional, cell-based. Particulars: A549, 72 h.
The subject of another assay is MCF7. The assay can be described thus: Cytotoxicity against human MCF7 cells assessed as growth inhibition after 72 hrs by MTT assay. Particulars: MCF7, 72 h. It counts as functional, cell-based.
The test system of assay [21] is HCT-116. The assay can be described thus: Induction of apoptosis in human HCT116 cells assessed as viable cells at IC50 after 48 hrs by annexin V-FITC/propidium iodide staining-based flow cytometric analysis (reference value: 94.4%). The format is functional.
Assay [22] has as its system HCT-116. The assay is described as follows: Induction of apoptosis in human HCT116 cells assessed as necrotic cells at IC50 after 48 hrs by annexin V-FITC/propidium iodide staining-based flow cytometric analysis (reference value: 1.84%). It counts as functional.
Assay [23] relates to HCT-116. The assay can be described thus: Induction of apoptosis in human HCT116 cells assessed as early apoptotic cells at IC50 after 48 hrs by annexin V-FITC/propidium iodide staining-based flow cytometric analysis (reference value: 1.45%). The format is functional.

In the case of `CC[C@H]1C[C@H]2C[C@H]3c4[nH]c5cc(C6CCC(=O)N6)c(OC)cc5c4CCN(C2)[C@@H]13` (stereo partly specified), the IC50 in the assay with KB [1], with KB [2] and in the assay with KB [3] was over 25 µg/mL in each case.
Turning to `CC[C@H]1C[C@H]2C[C@@H]3[C@H]1N(C2)C[C@@H](O)[C@@]31Nc2ccc(OC)cc2C1=O`, the IC50 in the assay with KB [1] is 53200 nM; with KB [2], over 25 µg/mL; in the assay with KB [3] it was over 25 µg/mL.
For `C/C=C1/CN2[C@H]3C[C@H]1C1(C(=O)OC)C[C@]4(C[C@@H]21)c1ccccc1N(C)[C@H]34` (stereo partly specified), the IC50 with KB [1] was 2620 nM; in the assay on KB [2], over 25 µg/mL; in the assay with KB [3] it was over 25 µg/mL.
For `CC[C@]1(O)C[C@@H]2CC(=O)n3c4c(c5ccccc53)CCN(C1)[C@@H]42`, the IC50 in the assay on KB [1], in the assay with KB [2] and with KB [3] was over 25 µg/mL throughout.
Turning to `CC[C@H]1C[C@H]2C[C@H]3c4[nH]c5ccc(OC)cc5c4C(=O)CN(C2)[C@@H]13`, the IC50 in the assay with KB [1], in the assay with KB [2] and with KB [3] was over 25 µg/mL throughout.
Regarding `C/C=C1/C[N+]2(CCl)CC[C@]34C(=C(C=O)[C@H]1C[C@@H]32)Nc1ccccc14.[Cl-]` (stereo partly specified), the IC50 in the assay with KB [1], with KB [2] and in the assay with KB [3] was over 25 µg/mL throughout.
`C/C=C1/CN(C)[C@H]2Cc3c([nH]c4ccccc34)[C@@H](c3cc4[nH]c5c(c4cc3OC)CCN3C[C@H]4C[C@H](CC)[C@H]3[C@H]5C4)C[C@H]1[C@]2(CO)C(=O)OC`: the Activity is on record as 80% with HCT-116 [4]; 90.1% with MDA-MB-468 [5]; 5.76% with MDA-MB-468 [6]; 1.68% with MDA-MB-468 [7]; 0.18% in the assay on MDA-MB-468 [8]; 4.85% in the assay with HCT-116 [9]. Also, the Activity in the assay on MDA-MB-468 [10] turned out to be 35%; in the assay with HCT-116 [11], 11.4%; with HCT-116 [12], 72.4%; in the assay with HCT-116 [13], 14.5%; in the assay with MDA-MB-468 [14], 63.1%; with MDA-MB-468 [16] it was 3.95%. In addition, the Activity in the assay with MDA-MB-468 [17] is recorded as 13.8%; with MDA-MB-468 [19], 21.4%; in the assay with HCT-116 [20] it was 8.25%; in the assay with HCT-116 [21], 79.6%; with HCT-116 [22], 3%; with HCT-116 [23] it was 6.98%. In addition, the IC50 was determined as 2570 nM with HT-29; 980 nM in the assay with KB [1]; 1210 nM in the assay with KB [2]; 1390 nM in the assay with KB [3]; 2910 nM in the assay with HCT-116 [15]; 2770 nM with MDA-MB-468 [18]. Further, the IC50 in the assay on A549 came to 3060 nM; in the assay with MCF7, 4190 nM.
For the compound `C/C=C1/CN[C@H]2Cc3c([nH]c4ccccc34)[C@@H](c3cc4[nH]c5c(c4cc3OC)CCN3C[C@H]4C[C@H](CC)[C@H]3[C@H]5C4)C[C@H]1[C@@H]2C(=O)OC`, the Activity turned out to be 80% with HCT-116 [4]; 93% with MDA-MB-468 [5]; 3.15% in the assay on MDA-MB-468 [6]; 2.68% in the assay on MDA-MB-468 [7]; 0.17% in the assay on MDA-MB-468 [8]; 6.4% with HCT-116 [9]. Further, the Activity is 35% with MDA-MB-468 [10]; 22% with HCT-116 [11]; 43.7% in the assay on HCT-116 [12]; 46.4% with HCT-116 [13]; 22.8% in the assay on MDA-MB-468 [14]; 3.7% with MDA-MB-468 [16]. Further, the Activity in the assay with MDA-MB-468 [17] stood at 32%; in the assay with MDA-MB-468 [19], 42.5%; with HCT-116 [20] it was 3.5%; with HCT-116 [21] it was 21.9%; in the assay with HCT-116 [22] it was 48.4%; in the assay with HCT-116 [23], 7.76%. For the same compound, the IC50 worked out at 1580 nM with HT-29; 1200 nM with KB [1]; 1110 nM in the assay on KB [2]; 950 nM with KB [3]; 2030 nM in the assay on HCT-116 [15]; 700 nM with MDA-MB-468 [18]. The IC50 in the assay on A549 is 2830 nM; in the assay on MCF7 it was 3230 nM.
For `C/C=C1/CN(C)[C@H]2Cc3c([nH]c4ccccc34)[C@@H](c3cc4[nH]c5c(c4cc3OC)CCN3C[C@H]4C[C@H](CC)[C@H]3[C@H]5C4)C[C@H]1[C@@H]2C(=O)OC`, the IC50 in the assay with KB [1] worked out at 800 nM; in the assay with KB [2] it was 980 nM; with KB [3], 1530 nM.
The like results for `C/C=C1/CN(C)[C@H]2Cc3c([nH]c4ccccc34)[C@@H](c3cc4c(cc3OC)C(=O)[C@@]3(CCN5C[C@H]6C[C@H](CC)[C@H]5[C@H]3C6)N4)C[C@H]1[C@@H]2C(=O)OC` were, in that order, 1210 nM, 1060 nM and 1060 nM.

The values are drawn from ChEMBL document CHEMBL3580573, “Ibogan, tacaman, and cytotoxic bisindole alkaloids from tabernaemontana. Cononusine, an iboga alkaloid with unusual incorporation of a pyrrolidone moiety” (J Nat Prod, 2015).
